PKA-R2B act – activates the human PKA-R2B holoenzyme complex; PKA-R2B holoenzyme dissociation, Cy5-IP20 fluorescence polarization; R2B truncated from residue 108, S112A mutant; 0% DMSO only, 100% 113 µM cGMP; P22694+P31323; AID 504700; 340,000 compounds, 0.079% hits; activation, % at 11.4 µM;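 active = activation above a cutoff set at the mean over all compounds plus 3 SD, cut at about 18% in these data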;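 also: higher means more holoenzyme dissociation and a rise in polarization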
PG9 binder – small molecules binding HIV-1 gp120 antibody PG9 | TR-FRET gp120-PG9 antibody binding | inhibition, % at 6.7 µM | 360,000 compounds, 0.43% hits | AID 624416; in the data active = inhibition above about 8.5%
NR2E3 ag-1 – agonists of human NR2E3 nuclear receptor; Q9Y5X4; CHO-S Gal4-NCOR/VP16-NR2E3 two-hybrid, luciferase; inhibition of corepressor binding, % at 3.98 µM; 360,000 compounds, 0.35% hits; AID 602229;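 active = inhibition above the mean of all tested compounds plus 3 SD, cut at about 70% in these data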;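 also: 0% = DMSO with NR2E3 transfected cells and 100% = cells lacking NR2E3 construct; higher means lower luciferase signal from less NR2E3 corepressor binding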
Target sequence (Q9Y5X4 whole entry, looked up, the tested form may be a part): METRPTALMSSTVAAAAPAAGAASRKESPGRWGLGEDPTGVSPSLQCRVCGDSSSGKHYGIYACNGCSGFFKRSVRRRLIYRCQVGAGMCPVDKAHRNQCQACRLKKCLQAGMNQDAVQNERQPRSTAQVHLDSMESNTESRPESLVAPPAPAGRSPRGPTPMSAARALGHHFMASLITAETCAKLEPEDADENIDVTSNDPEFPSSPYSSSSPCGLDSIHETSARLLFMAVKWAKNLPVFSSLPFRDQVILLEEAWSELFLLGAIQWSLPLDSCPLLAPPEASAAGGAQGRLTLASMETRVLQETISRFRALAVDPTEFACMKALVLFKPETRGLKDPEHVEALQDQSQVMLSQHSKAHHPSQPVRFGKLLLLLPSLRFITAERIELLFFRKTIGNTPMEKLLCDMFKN
NR2E3 ag-2 – activates human photoreceptor nuclear receptor NR2E3; inhibition of corepressor binding, % at 4.78 µM; Q9Y5X4; 320,000 compounds, 0.12% hits; GST-NR2E3/biotin-RetCOR TR-FRET, 1536-well; AID 2300;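 active = percent inhibition above the cutoff of mean plus 3 SD of all tested compounds, set per screening campaign, cut at about 20% in these data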;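 also: 0% = DMSO wells and 100% = biotin wells as full block of FRET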
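Material – GST-tagged NR2E3 plus biotinylated RetCOR corepressor · Quantity – NR2E3 fusion 1.35 nM · Times – 5 h incubation at 4 °C · Medium – pH 7.5 Tris-based buffer · Technique – TR-FRET, Eu(K)-anti-GST donor, streptavidin-D2 acceptor, ex 340, em 617/671 nm · Benchmarks – high control biotin, low control 0.6% DMSO · Format – 1536-well plates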
PKA-R1A activ – activators of PKA-R1A complex; activation, % at 11.4 µM; 340,000 compounds, 0.083% hits; PKA-R1A dissociation, Cy5-IP20 fluorescence polarization; scaled: DMSO 0%, 113 µM cGMP 100%; P00514+P68181;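 active = percent activation above the mean of all tested compounds plus 3 SD, cut at about 19% in these data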;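 also: higher means more PKAc released from R1A so a rise in polarization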
Rev-erbA mod – Rev-erb alpha (human) modulation. P20393. Rev-erbα–FITC-DNA binding, fluorescence polarization, 90 min. activity, % at 10 µM. 370,000 compounds, 0.79% hits;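 active = activity above about 14%, limit read from the data; passing the limit was not always enough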;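 also: 0% = DMSO wells with 35 nM protein and 100% = DMSO wells with 750 nM protein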
Rev-erbA confirm – Rev-erb alpha (human) modulation, hit confirmation | shares compounds with Rev-erbA mod | activation, % at 25 µM | Rev-erb alpha FITC-DNA binding, fluorescence polarization, 90 min | 3,000 compounds, 61% hits;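 active = activation at or above a set limit, or at least 3 SD above the negative control mean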;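 also: 0% = 35 nM protein with DMSO and 100% = 750 nM protein high control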
RORg counter – counter-screen for Rev-erb alpha modulators: RORgamma DNA binding. shares compounds with Rev-erbA mod. purified RORgamma protein-FITC-DNA binding, fluorescence polarization. IC50, µM. 910 compounds, 8% hits;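 active = Compounds whose fitted half-maximal concentration for disrupting protein-DNA binding is below 10 micromolar; the record names Rev-erb in its text, so the target is in doubt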
Starred values were filed as active, the others as inactive; i = inactive; nt = not tested or not shown; + = active, no number. Rows were chosen to be rich in hits. Some 1.6% of all compounds tested hit in one or more screens of this group.

SMILES	PKA-R2B act	PG9 binder	NR2E3 ag-1	NR2E3 ag-2	PKA-R1A activ	Rev-erbA mod	Rev-erbA confirm	others
COc1ccc(C(=O)Nc2ccccc2C(=O)NC(Cc2ccc(O)cc2)C(=O)NNC(=O)c2ccccc2Cl)cc1 (configuration not stated)	0	7	5	-2	10	24*	19*
O=C(NN=Cc1ccc(O)cc1)c1cc(-c2ccc(Cl)cc2)n[nH]1	nt	nt	nt	nt	nt	5	nt
CC(C)Oc1cccc(-c2cc(C(=O)NN3CCOCC3)c3ccccc3n2)c1	-6	-3	-33	-1	-12	-2	nt
CCCC[C@@H]1C(=O)N2N=Cc3cc4ccccc4cc3[C@H]2N2N=Cc3cc4ccccc4cc3[C@@H]12	nt	nt	nt	nt	nt	14	nt
O=C(O)CCN1C(=O)c2ccc(NC(=O)c3cccs3)cc2C1=O	-5	2	-8	3	4	-1	nt
N#Cc1cc2ccccc2nc1SCc1cccnc1	6	0	-14	0	-2	1	nt
O=C(Nc1nc2ncccn2c1-c1ccc(F)c(F)c1)C1CC1	nt	nt	nt	nt	nt	-2	nt
CC(=O)Nc1ccc(-c2cc(-c3ccc(NC(C)=O)cc3)nc(-c3ccccc3)n2)cc1	7	-2	-3	6	-1	41*	24*
COc1ccc(S(=O)(=O)Nc2cccc(C(C)=O)c2)cc1Br	4	2	9	-1	-5	0	nt
COc1ccc(CN2CN3Cc4ccc(C)cc4C3CS2(=O)=O)cc1 (configuration not stated)	nt	nt	nt	nt	nt	3	nt
COc1ccc(C(C)=O)cc1CSc1nc2ccccc2c(=O)n1-c1cccc(C)c1	2	-1	-21	-1	-8	39*	36*	RORg counter=9.4*
CN(C(=O)COC(=O)c1cc(-c2ccccc2Cl)nc2ccccc12)C1CCS(=O)(=O)C1 (configuration not stated)	-4	0	-10	4	2	-3	nt
CCn1c(SCC(=O)Nc2ccccc2OC)nc2ccccc2c1=O	-2	-3	16	0	-13	-1	nt
O=c1c2c(c1=O)N(CCP(=O)(O)O)CCCN2	nt	nt	nt	nt	nt	2	nt
CCOc1ccc2nc(N/C(N)=N/C(=S)Nc3cccc(OC)c3)nc(C)c2c1	-14	0	-3	-1	2	32*	3
O=C(Cc1cccs1)N[C@H]1C(=O)N2C(C(=O)O)=C(C[n+]3ccccc3)CSC12 (some centres not stated)	nt	nt	nt	nt	nt	-1	nt
CCOC(=O)CSc1nc2cc3c(cc2cc1C#N)OCCO3	1	3	-90	4	11	75*	31*	RORg counter=0.66*
O=C(/C=C/c1cccc2ccccc12)NCCC1=CCCCC1	1	-1	-55	-3	-7	29*	38*	RORg counter=>40
Cc1cc(C)c2c(=O)[nH]c(SCC(=O)c3ccc(F)c(C)c3)nc2n1	8	2	-2	-1	-8	35*	24*
COc1cc2[nH]c(=S)nc(NCCc3ccc(C)cc3)c2cc1OC	14	8	-11	nt	-6	76*	52*	RORg counter=4*
COCc1cc(C)nc(Nc2ccc(C)cc2C)c1C#N	-4	-1	-7	-1	1	29*	1
O=C(c1cccc(F)c1)n1ccc2ccc(-c3ccc4ccn(Cc5ccccc5)c4c3)cc21	nt	nt	nt	nt	nt	8	nt
CC(C)CC[n+]1ccccc1/C=C/c1ccc(N(C)C)cc1	2	-11	-16	-8	-9	32*	30*	RORg counter=>40
COC(=O)c1cccc(Cn2ccc3ccc(-c4ccc5ccn(Cc6cccc(C(=O)OC)c6)c5c4)cc32)c1	nt	nt	nt	nt	nt	51*	1
CC(C)(C)c1ccc(C(=O)c2c[nH]c(C(=O)NCc3cccs3)c2)cc1	-11	3	3	4	1	96*	94*	RORg counter=i
SMILES	PKA-R2B act	PG9 binder	NR2E3 ag-1	NR2E3 ag-2	PKA-R1A activ	Rev-erbA mod	Rev-erbA confirm	others
COC(=O)c1ccccc1NC(=O)C1=CC(c2cccs2)=NS(=O)(=O)N1C	-2	1	-9	0	9	52*	32*	RORg counter=3*
C/C(=C/c1oc2ccc(O)cc2c1[N+](=O)[O-])N(C)C	0	-19	-17	-9	-1	22*	25*
COC(=O)c1ccccc1-c1c2ccc(=N)cc-2oc2cc(N)ccc12	-1	-3	-7	-1	7	+	+	RORg counter=>40
O=C(OCCN1C(=O)c2cccc3c(N4CCOCC4)ccc(c23)C1=O)c1ccc(Cl)cc1Cl	-2	1	-18	-1	-11	260*	206*	RORg counter=4.5*
COC(=O)c1cccc(Cn2ccc3ccc(-c4ccc5ccn(C(=O)c6ccc(C)cc6)c5c4)cc32)c1	nt	nt	nt	nt	nt	46*	64*	RORg counter=>40
CN(C)CC(=O)N[C@H]1C[C@@H]2O[C@@H](CO)CC[C@@H]2O[C@@H]1CCc1ccc(C2=CCCCC2)cc1	nt	nt	nt	nt	nt	1	nt
Cc1c(Br)ccc(NC(=O)Cn2nc(-c3cccs3)ccc2=O)c1C	8	1	18	-49	6	50*	42*	RORg counter=>40
O=C(c1sccc1Cl)N1CCC(n2nnc3ncccc32)CC1	nt	nt	nt	nt	nt	3	nt
O=C1C(Cl)=C(NC2CCCCC2)C(=O)N1c1ccc(Cl)cc1	5	-3	-35	4	0	40*	13
COC(=O)c1cc2c(c3c4cc(F)ccc4n(S(=O)(=O)c4cccc(C)c4)c13)C(=O)N(c1ccc(OC)cc1)C2	nt	0	nt	nt	nt	7	nt
CCCCN1C[C@@H](COCc2ccccc2)Oc2cccc(F)c2S1(=O)=O	nt	nt	nt	nt	nt	17*	0
Cc1ccc(S(=O)(=O)NC[C@H]2CN(S(=O)(=O)c3ccc(C)cc3)[C@@H](Cc3ccccc3)CO2)cc1	nt	nt	nt	nt	nt	8	nt
Cc1ccccc1CS(=O)(=O)Cc1ccc(C(=O)Nc2ccc(F)cc2)o1	nt	nt	nt	nt	nt	2	nt
COc1ccc(OC)c2c1sc(=NC(=O)C(C)(C)C)n2C	-8	0	-16	1	-9	-1	nt
C=CCSc1nc(-c2ccc3c(c2)OCO3)cc(C(F)(F)F)c1C#N	-2	-2	-8	-2	-4	25*	20*
Cc1nc(C)c(C(=O)NCc2ccc(Cl)cc2)o1	2	nt	4	6	-3	-1	nt
O=C1O[C@@H](CO)[C@H](O)[C@@H](O)[C@@H]1O	nt	nt	nt	nt	nt	-3	nt
